According to ChEMBL document CHEMBL1649346, “Antiproliferative activity of phenylbutyrate ester of haloperidol metabolite II [(±)-MRJF4] in prostate cancer cells” (Eur J Med Chem, 2011):
pIC50, pKi: −log10 of the molar value. Values joined by “and” are separate entries in the source; they are usually repeats but may differ in a detail not shown here. Equal values may be shown once. Active and inactive are the calls of the source. No cut-off for these calls is given here.

Key:
[1] = Displacement of [3H]DTG from sigma 2 receptor in guinea pig brain membrane after 120 mins by liquid scintillation counting; format: cell membranes, Cavia porcellus
In short: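 Guinea pig membranes were incubated 120 min at room temperature with 3 nM [³H]DTG and (+)-SKF10,047 to mask σ1 sites, in 50 mM Tris-HCl pH 8.0. DTG defined nonspecific binding. Samples were filtered on PEI-presoaked glass-fibre filters, washed and counted by liquid scintillation; Ki was calculated.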

[2] = molecular target: Sigma non-opioid intracellular receptor 1 (Cavia porcellus, UniProt Q60492); test: Displacement of [3H]-(+)-pentazocine from sigma 1 receptor in guinea pig brain membrane after 150 mins by liquid scintillation counting; format: cell membranes
Sigma non-opioid intracellular receptor 1, sequence (Q60492 whole entry): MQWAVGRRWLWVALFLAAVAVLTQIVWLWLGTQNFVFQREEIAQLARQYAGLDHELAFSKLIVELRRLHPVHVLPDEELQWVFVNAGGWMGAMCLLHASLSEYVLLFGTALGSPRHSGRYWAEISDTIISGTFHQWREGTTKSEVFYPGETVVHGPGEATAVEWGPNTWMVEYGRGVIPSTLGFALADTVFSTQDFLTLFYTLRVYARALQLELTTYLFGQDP
In short: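 Guinea pig membranes were incubated to equilibrium, 150 min at 37 °C, with 3 nM [³H]-(+)-pentazocine (45 Ci/mmol) and increasing levels of displacer in 50 mM Tris-HCl pH 7.4. Haloperidol defined nonspecific binding. Samples were filtered on PEI-presoaked glass-fibre filters, washed with ice-cold buffer and counted by liquid scintillation; Ki was calculated.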

[3] = molecular target: D(2) dopamine receptor (Rattus norvegicus, UniProt P61169); test: Displacement radioligand form dopamine D2 receptor in rat striatum by liquid scintillation counting; format: tissue-based
D(2) dopamine receptor, sequence (P61169 whole entry): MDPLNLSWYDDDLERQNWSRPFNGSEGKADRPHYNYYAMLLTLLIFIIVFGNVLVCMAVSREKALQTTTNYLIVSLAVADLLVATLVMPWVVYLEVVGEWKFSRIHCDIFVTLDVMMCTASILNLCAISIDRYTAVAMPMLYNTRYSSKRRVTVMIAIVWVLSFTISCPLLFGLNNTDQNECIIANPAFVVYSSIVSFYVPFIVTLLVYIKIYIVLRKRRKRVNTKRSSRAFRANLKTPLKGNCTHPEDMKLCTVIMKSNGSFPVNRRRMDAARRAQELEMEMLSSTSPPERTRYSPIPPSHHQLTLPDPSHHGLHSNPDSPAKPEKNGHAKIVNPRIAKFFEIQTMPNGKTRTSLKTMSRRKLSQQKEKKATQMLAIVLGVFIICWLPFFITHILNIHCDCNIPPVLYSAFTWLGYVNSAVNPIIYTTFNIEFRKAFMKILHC

[4] = molecular target: D(3) dopamine receptor (Rattus norvegicus, UniProt P19020); test: Displacement radioligand form dopamine D3 receptor in rat olfactory tubercle by liquid scintillation counting; format: tissue-based
D(3) dopamine receptor, sequence (P19020 whole entry): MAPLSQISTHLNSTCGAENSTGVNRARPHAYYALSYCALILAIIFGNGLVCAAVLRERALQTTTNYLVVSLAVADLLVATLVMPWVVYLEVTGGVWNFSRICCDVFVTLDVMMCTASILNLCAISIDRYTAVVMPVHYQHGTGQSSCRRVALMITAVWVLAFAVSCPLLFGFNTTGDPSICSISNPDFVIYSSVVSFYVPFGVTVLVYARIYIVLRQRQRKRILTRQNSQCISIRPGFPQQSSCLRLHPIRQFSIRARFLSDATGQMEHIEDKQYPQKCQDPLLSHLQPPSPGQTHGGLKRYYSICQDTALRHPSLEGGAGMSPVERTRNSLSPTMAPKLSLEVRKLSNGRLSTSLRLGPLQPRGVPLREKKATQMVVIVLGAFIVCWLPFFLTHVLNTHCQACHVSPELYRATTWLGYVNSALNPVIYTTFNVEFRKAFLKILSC

[5] = tested on: LNCaP; test: Antiproliferative activity against human LNCAP cells after 24 hrs by MTT assay; format: functional, cell-based
In short: (§1)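 LNCaP cells were grown in RPMI 1640 with 10% heat-inactivated FBS, penicillin/streptomycin, HEPES, 1 mM pyruvate and 2.5 g/L glucose. PC3 cells were grown in RPMI 1640 with 10% FBS and penicillin/streptomycin, at 37 °C in 5% CO₂. Cells were seeded at 4 × 10⁴ per well and left to adhere overnight. Compounds were diluted 1:1000 from DMSO stocks, with a 0.1% DMSO vehicle, and incubated 24–96 h without medium change. MTT was added for 4 h, the formazan dissolved in DMSO, and A570 read. Runs were in quadruplicate; ED50 was taken from dose-effect curves against vehicle.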

[6] = tested on: PC-3; test: Antiproliferative activity against human PC3 cells after 24 hrs by MTT assay; format: functional, cell-based; conditions: PC-3, 24 h; in short: as §1
[7] = tested on: LNCaP; test: Antiproliferative activity against human LNCAP cells at 10 uM after 96 hrs by MTT assay; format: functional, cell-based
In short: (§2)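 Percent growth was scored against vehicle-treated control (0.1% DMSO, 1:1000 dilution of DMSO stock) using the MTT assay. LNCaP cells were in supplemented RPMI 1640 with HEPES, pyruvate and glucose; PC3 cells were in RPMI 1640 with 10% FBS. Cells were seeded at 4 × 10⁴ per well and exposed 24, 48, 72 or 96 h. MTT was added for 4 h, the formazan dissolved in DMSO, and A570 read; n = 4.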

[8] = tested on: PC-3; test: Antiproliferative activity against human PC3 cells at 10 uM after 96 hrs by MTT assay; format: functional, cell-based; in short: as §2
[9] = tested on: LNCaP; test: Antiproliferative activity against human LNCAP cells after 48 hrs by MTT assay; format: functional, cell-based; in short: as §1
[10] = tested on: PC-3; test: Antiproliferative activity against human PC3 cells after 48 hrs by MTT assay; format: functional, cell-based; conditions: PC-3, 48 h; in short: as §1
[11] = tested on: LNCaP; test: Antiproliferative activity against human LNCAP cells after 72 hrs by MTT assay; format: functional, cell-based; in short: as §1
[12] = tested on: PC-3; test: Antiproliferative activity against human PC3 cells after 72 hrs by MTT assay; format: functional, cell-based; conditions: PC-3, 72 h; in short: as §1
[13] = tested on: LNCaP; test: Antiproliferative activity against human LNCAP cells after 96 hrs by MTT assay; format: functional, cell-based; in short: as §1
[14] = tested on: PC-3; test: Antiproliferative activity against human PC3 cells after 96 hrs by MTT assay; format: functional, cell-based; conditions: PC-3, 96 h; in short: as §1
[15] = tested on: LNCaP; test: Antiproliferative activity against human LNCAP cells at 10 to 25 uM after 24 hrs by MTT assay; format: functional; in short: as §2
[16] = tested on: PC-3; test: Antiproliferative activity against human PC3 cells at 10 to 25 uM after 24 hrs by MTT assay; format: functional; in short: as §2
[17] = molecular target: T1, Histone deacetylase (Homo sapiens) (UniProt Q13547+O15379+Q9UBN7+Q92769+Q9UQL6+Q8WUI4+Q9BY41+Q96DB2+P56524+Q9UKV0+Q969S8); test: Inhibition of HDAC in human HeLa cells at 10 uM after 10 mins by fluorometric assay; format: cell-based
In short: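 The HDAC fluorescent activity kit was used with supplied HeLa extract. Test agent was added in assay buffer, with trichostatin A (1 µM listed) as full-inhibition control. The reaction was started with acetyl-lysine Fluor de Lys substrate at 25–37 °C and stopped after 10 min with developer, then held 10–15 min at room temperature. Fluorescence was read at ex 360/em 460 nm. Percent inhibition was taken against the uninhibited reaction, in triplicate.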

[18] = molecular target: T1, Histone deacetylase (Homo sapiens); test: Inhibition of HDAC in human PC3 cells at 10 uM after 10 mins by fluorometric assay; format: cell-based; conditions: PC-3
In short: (§3)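 LNCaP or PC3 cells were seeded at 3 × 10⁵ per dish, left overnight, then treated in medium for 1 h (and 24 h). Cells were PBS-washed and lysed, and nuclear protein was extracted with the NE-PER kit. Extracts received assay buffer only plus Fluor de Lys substrate, 10 min at 25–37 °C, then developer. Fluorescence was read at ex 360/em 460 nm relative to DMSO-treated control, in triplicate.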

[19] = molecular target: T1, Histone deacetylase (Homo sapiens); test: Inhibition of HDAC in human LNCAP cells at 10 uM after 10 mins by fluorometric assay; format: cell-based; in short: as §3
[20] = molecular target: T1, Histone deacetylase (Homo sapiens); conditions: HeLa, 1.5 mM

O=C(CCCN1CCC(O)(c2ccc(Cl)cc2)CC1)c1ccc(F)cc1 [HALOPERIDOL] showed a pKi [1] of 7.80.

O=C(CCCc1ccccc1)OC(CCCN1CCC(O)(c2ccc(Cl)cc2)CC1)c1ccc(F)cc1 (racemic) showed a pKi [2] of 6.79, a pKi [1] of 6.98 and a pKi [3] of less than 5.30. The pKi [4] was less than 5.30, the pIC50 [5] was 4.96 and the pIC50 [6] was 4.89. For the same molecule, the Activity [7] was “Active”, the Activity [8] was “Active” and the pIC50 [9] was 5.05. It also gave a pIC50 [10] of 4.96, a pIC50 [11] of 5.09 and a pIC50 [12] of 5.11. The pIC50 [13] was 5.18, the pIC50 [14] was 5.17 and the Activity [15] was 45% and 40% and 20%. For the same molecule, the Activity [16] was 10%, the inhibition [17] was “inactive” and the inhibition [18] was “inactive”. The inhibition [19] was “inactive”.

Work on O=C(O)CCCc1ccccc1 yielded a pKi [2] of less than 5.00, a pKi [1] of less than 5.00 and a pIC50 [5] of 2.63. For the same molecule, the pIC50 [6] was 2.64 and the inhibition [20] was 60%.

OC(CCCN1CCC(O)(c2ccc(Cl)cc2)CC1)c1ccc(F)cc1 (centres undefined) [HYDROXYHALOPERIDOL] gave a pKi [1] of 9.01, a pKi [4] of 5.96 and a pIC50 [5] of 3.75. It also gave a pIC50 [6] of 3.68.
